# Source: ChEMBL document CHEMBL1125826, “Synthesis and biological activity of 5-amino- and 5-hydroxyquinolones, and the overwhelming influence of the remote N1-substituent in determining the structure-activity relationship” (1991)
# Assays:
# Type in all cases: functional
# [1] = (§1) MIC ratio measured as the mean MICs of gram-positive bacteria
# In short: (§2)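 Geometric mean of the microtitration MICs (µg/mL) over the Gram-negative organisms, and separately over the Gram-positive organisms, of the 10-strain panel; individual MICs averaged from multiple experiments.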
# Enterococcus faecalis = test: Antibacterial activity was determined against gram positive organism, Streptococcus faecalis MGH-2; settings: Enterococcus faecalis; read-out: MIC
# In short: (§3)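 MIC (µg/mL) by standard microtitration against a panel of 10 Gram-positive and Gram-negative organisms; values averaged from multiple experiments.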
# Streptococcus pyogenes [2] = test: The in vivo potency was determined in female charles river CD-1 mice infected with Streptococcus pyogenes after sc administration; settings: Streptococcus pyogenes, sc; read-out: PD50
# In short: (§4)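 Acute lethal systemic infection in female CD-1 mice, 16 mice per route; single subcutaneous dose given at the time of challenge; median protective dose (PD50, mg/kg) determined.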
# Staphylococcus aureus [3] = test: Antibacterial activity was determined against gram positive organism, Staphylococcus aureus H228; settings: Staphylococcus aureus; read-out: MIC; in short: as §3
# Escherichia coli [4] = test: The in vivo potency was determined in female charles river CD-1 mice infected with Escherichia coli after peroral administration; settings: Escherichia coli, po; read-out: PD50
# In short: (§5)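 Acute lethal systemic infection in female CD-1 mice, 16 mice per route; single dose given orally by gavage at the time of challenge; median protective dose (PD50, mg/kg) determined.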
# Klebsiella pneumoniae = test: Antibacterial activity was determined against gram negative organism, Klebsiella pneumoniae MGH-2; settings: Klebsiella pneumoniae; read-out: MIC; in short: as §3
# Streptococcus pneumoniae [5] = test: Antibacterial activity was determined against gram positive organism, Streptococcus pneumoniae SV-1; settings: Streptococcus pneumoniae; read-out: MIC; in short: as §3
# Escherichia coli [6] = test: Antibacterial activity was determined against gram negative organism, Escherichia coli vogel; settings: Escherichia coli; read-out: MIC; in short: as §3
# Streptococcus pyogenes [7] = test: Antibacterial activity was determined against gram positive organism, Streptococcus pyogenes C203; settings: Streptococcus pyogenes; read-out: MIC; in short: as §3
# Pseudomonas aeruginosa = test: Antibacterial activity was determined against gram negative organism, Pseudomonas aeruginosa UI-18; settings: Pseudomonas aeruginosa; read-out: MIC; in short: as §3
# Staphylococcus aureus [8] = test: Antibacterial activity was determined against gram positive organism, Staphylococcus aureus UC76; settings: Staphylococcus aureus; read-out: MIC; in short: as §3
# [9] = (§6) MIC ratio measured as the mean MICs of gram-negative bacteria; in short: as §2
# Enterobacter cloacae = test: Antibacterial activity was determined against gram negative organism, Enterobacter cloacae MA2646; settings: Enterobacter cloacae; read-out: MIC
# Streptococcus pyogenes [10] = test: The in vivo potency was determined in female charles river CD-1 mice infected with Streptococcus pyogenes after peroral administration; settings: Streptococcus pyogenes, po; read-out: PD50; in short: as §5
# Bacteria [11] = test: Antibacterial activity was determined against gram negative organism, Providencia rettgeri. M1771; settings: Bacteria; read-out: MIC; in short: as §3
# Escherichia coli [12] = test: The in vivo potency was determined in female charles river CD-1 mice infected with Escherichia coli after sc administration; settings: Escherichia coli, sc; read-out: PD50; in short: as §4
# Bacteria [13] = test: as §1; in short: as §2
# Bacteria [14] = test: as §6; in short: as §2
# Streptococcus pneumoniae [15] = test: The in vivo potency was determined in female charles river CD-1 mice infected with Streptococcus pneumoniae after peroral administration; settings: Streptococcus pneumoniae, po; read-out: PD50; in short: as §5
# [16] = biological target: DNA gyrase (Escherichia coli) (UniProt P0AES6+P0AES4); test: Minimum inhibitory concentration against Escherichia coli DNA-gyrase in supercoiling assay
# Streptococcus pneumoniae [17] = test: The in vivo potency was determined in female charles river CD-1 mice infected with Streptococcus pneumoniae after sc administration; settings: Streptococcus pneumoniae, sc; read-out: PD50; in short: as §4
SMILES,MIC (Enterococcus faecalis) [µg/mL],ED50 (Streptococcus pyogenes [2]) [mg/kg],MIC (Staphylococcus aureus [3]) [µg/mL],ED50 (Escherichia coli [4]) [mg/kg],MIC (Klebsiella pneumoniae) [µg/mL],MIC (Streptococcus pneumoniae [5]) [µg/mL],MIC (Escherichia coli [6]) [µg/mL],MIC (Streptococcus pyogenes [7]) [µg/mL],MIC (Pseudomonas aeruginosa) [µg/mL],MIC (Staphylococcus aureus [8]) [µg/mL],MIC (Enterobacter cloacae) [µg/mL],ED50 (Streptococcus pyogenes [10]) [mg/kg],MIC (Bacteria [11]) [µg/mL],ED50 (Escherichia coli [12]) [mg/kg],Geometric mean MIC over Gram-positive bacteria (µg/mL) (Bacteria [13]),Geometric mean MIC over Gram-negative bacteria (µg/mL) (Bacteria [14]),ED50 (Streptococcus pneumoniae [15]) [mg/kg],MIC [16] [µg/mL],ED50 (Streptococcus pneumoniae [17]) [mg/kg],other results
CC1CN(c2c(F)c(N)c3c(=O)c(C(=O)O)cn(C4CC4)c3c2Cl)CC(C)N1 (stereo not given),0.4,8,0.1,2,0.2,0.1,0.05,0.2,1.6,0.025,0.1,10,0.4,1,–,–,–,–,–,Ratio [1]: 0.11; Ratio [9]: 0.23
CCNCC1CCN(c2c(F)c(N)c3c(=O)c(C(=O)O)cn(C4CC4)c3c2F)C1 (stereo not given),0.025,5,0.013,16,0.05,0.003,0.05,0.013,0.2,0.003,0.05,16,0.1,2,0.0082,0.075,5,0.5,3,–
NC1CCN(c2c(F)cc3c(=O)c(C(=O)O)cn(C4CC4)c3c2F)C1 (stereo not given),0.1,6,0.05,0.9,0.025,0.05,0.013,0.05,0.1,0.013,0.013,15,0.05,0.2,0.044,0.029,8,0.1,2,–
Nc1c(F)c(N2CCC(N)C2)c(F)c2c1c(=O)c(C(=O)O)cn2C1CC1 (stereo not given),0.05,9,0.05,2,0.013,0.025,0.006,0.025,0.1,0.013,0.006,20,0.025,1,0.029,0.016,28,0.5,8,–
CC1CN(c2c(F)c(N)c3c(=O)c(C(=O)O)cn(C4CC4)c3c2Cl)CCN1 (stereo not given),0.1,4,0.05,0.7,0.1,0.05,0.025,0.1,0.8,0.025,0.05,6,0.2,0.3,0.057,0.11,12,3.8,9,–
O=C(O)c1cn(C2CC2)c2c(F)c(N3CCNCC3)c(F)cc2c1=O,0.4,29,0.4,0.5,0.05,0.8,0.05,0.8,0.2,0.1,0.05,59,0.1,0.3,0.4,0.076,33,0.5,9,–
CC1CN(c2c(F)c(N)c3c(=O)c(C(=O)O)cn(C4CC4)c3c2F)CCN1 (stereo not given),0.1,18,0.05,0.5,0.025,0.05,0.013,0.2,0.4,0.025,0.013,20,0.05,0.2,0.066,0.038,20,1,15,–
